# Assay outcomes (PubChem)
# MT stabilize HCS: stabilizes microtubules in HeLa cells; HeLa tubulin immunostaining HCS, 24 h; share of cells brighter than vehicle mean+2SD; % tubulin-high responders, % at 10 µM; 200,000 tested, 0.83% active;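 active means plate Z-score above 3 for both tubulin-high and condensed-nucleus cell shares, with cell loss under 80%, at 10 µM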;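 further: anti alpha tubulin signal scored within the nucleus-defined area of each cell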
# BaF3 parental: parental Ba/F3 viability inhibition as JAK2V617F counter-screen | inhibition, % at 5.6 µM | 220,000 tested, 1.1% active | AID 1486 | CellTiter-Glo ATP luminescence;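 active means inhibition above a per-campaign cutoff, the mean inhibition of all tested compounds plus 3 SD, cut at about 27% in these data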;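 further: 0% = DMSO wells and 100% = JAK Inhibitor I control wells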
# APP 5UTR inh: APP translation inhibition | inhibition, % at 2 µM | 190,000 tested, 0.82% active | SH-SY5Y APP 5'UTR-luciferase reporter, luminescence | AID 1285;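 active means inhibition above a set limit, derived from the sample mean plus 3 SD, cut at about 45% in these data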
# b-catenin transl: beta-catenin nuclear translocation modulation; HeLa beta-catenin nuclear translocation, immunofluorescence imaging; nuclear translocation activity, % at 5 µM; 190,000 tested, 0.3% active; AID 1665;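 active means nuclear translocation activity above 50% at 5 µM, with a well cell count of 50 or more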;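 further: per-cell ratio of nuclear to cytoplasmic median beta-catenin stain intensity; plate controls were DMSO negative control for no effect and GSK-3 inhibitor IX positive control for full effect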
#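 System: Human HeLa cells, endogenous beta-catenin | Compound dosing: 5 µM primary, 0.02–20 µM confirmation | Timing: 24 h compound exposure at 37°C, 5% CO2 | Measured by: Fluorescence imaging of beta-catenin antibody stain plus DAPI | Read-out basis: % activation of per-cell nuclear versus cytoplasmic median beta-catenin signal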
# Lmaj promast: inhibitors of Leishmania major promastigote growth. inhibition, % at 10 µM. AID 1063. 200,000 tested, 9% active. Leishmania major promastigotes, resazurin fluorescence viability; in the data active means inhibition above about 50%;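 further: promastigotes grown with compound for 44 hours at 28 °C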
# Ba/F3 V617F tox: reduce viability of Ba/F3 cells dependent on JAK2V617F; 220,000 tested, 1.1% active; inhibition, % at 5.6 µM; Ba/F3 EpoR-JAK2V617F viability, ATP luminescence;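 active means inhibition above the campaign mean plus 3 SD over all tested compounds, cut at about 24% in these data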;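 further: cytokine-independent growth of Ba/F3 cells driven by EpoR plus mutant JAK2; 0% = DMSO-treated cells and 100% = JAK inhibitor I control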
# * marks the source's active call; other numbers are inactive results; / = no result given. Hits are enriched below; roughly 9.6% of the tested compounds scored in any of these assays.
SMILES,MT stabilize HCS,BaF3 parental,APP 5UTR inh,b-catenin transl,Lmaj promast,Ba/F3 V617F tox
COc1ccc(N(CC(=O)NC2CCCCC2)S(=O)(=O)c2cccnc2)cc1,1.7,10.2,6.2,-2.3,-0.5,3.0
O=S(=O)(c1ccc(Cl)cc1)N1CCN(Cc2c[nH]c3ccccc23)CC1,1.6,4.2,-15.2,-0.8,52.5*,-2.5
N#Cc1c2ccc(O)cc2n2ccccc12,5.6,0.3,19.1,-5.0,100.4*,-3.0
c1ccc(-n2cc(CN3CCCC3)c(-c3ccc4c(c3)OCO4)n2)cc1,1.5,3.6,-12.6,0.5,9.9,-1.7
CCCCc1ccc(NC(=S)NCc2ccc(OC)cc2)cc1,2.0,5.5,-24.2,0.9,15.8,0.8
O=C(NCCCN1CCOCC1)/C(=C/c1cccnc1)NC(=O)c1ccccc1,2.2,3.0,-17.5,0.2,0.7,-3.9
O=C(Cn1cnc2cc([N+](=O)[O-])ccc2c1=O)Nc1cccc2ccccc12,/,-3.0,/,0.2,/,-3.6
CCOc1cc(/C=N\NC(N)=O)cc(Br)c1OC(C)C,6.3,3.8,-8.8,/,10.2,1.2
Cc1ccccc1CSc1nc2n(n1)C(c1cccs1)C1=C(CCCC1=O)N2 (centres undefined),1.4,9.9,-4.8,/,58.3*,1.9
CCCN(CCC)CC(O)Cn1cc(/C=C/C(=O)c2ccccc2)c2ccccc21 (centres undefined),3.3,8.7,-20.5,0.7,69.2*,0.8
Cc1csc(NC(=O)c2ccc(S(=O)(=O)N(C)c3ccccc3)cc2)n1,1.9,-3.0,-0.8,-1.4,98.0*,3.6
c1ccc2[nH]c(NC3=NCCC3)nc2c1,5.0,1.4,-0.1,/,30.2,-4.3
Cc1ccc2nc3c(c(Nc4ccccc4)c2c1)CCC3,/,2.1,/,-2.6,/,-2.1
COc1cccc(/C=C/C(=O)OCC(=O)NCCc2ccccc2)c1,6.7,1.7,3.8,-2.8,-7.5,1.3
COc1ccccc1NC(=S)N1CCNC(=O)C1CC(=O)Nc1cccc(C)c1 (centres undefined),/,-11.2,/,1.5,/,-2.6
Nc1ccc(/C=C/C(=O)c2ccco2)cc1,2.3,-0.9,-64.6,/,51.3*,-1.3
O=C(Nc1nc(-c2ccccn2)cs1)c1ncc(Cl)c(Cl)c1Cl,3.6,7.0,-16.2,-0.6,100.5*,-0.7
